Measured values taken from PMC2744100 (Journal of medicinal chemistry, 2009).
Read-outs that look alike come from different tables or passages of the source.

Key:
TCCYP51 [1] = target: T1, TCCYP51 (Trypanosoma cruzi, UniProt Q7Z1V1); settings: read-out: Kd of enzyme/substrate complex formation; preferred substrate; cited from earlier work
TCCYP51 [2] = target: T1, TCCYP51; assay: Spectral titration of TCCYP51; assay type: binding; settings: ligand-free maximum 417 nm
TCCYP51 [3] = target: T1, TCCYP51; assay type: biochemical; settings: reconstituted enzyme reaction
[4] = tested on: rat cardiomyocyte monolayers; assay: Effect on cardiomyocyte monolayers in the growth inhibition assay; assay type: cell-based; settings: concentrations higher than 10 μM
[5] = tested on: TC trypomastigotes and amastigotes; assay: Growth inhibition assay in TC cells; assay type: cell-based, Trypanosoma cruzi; settings: for Effect on parasites in cardiomyocytes at 20 μM: 20 μM compound; for Antiparasitic effect in both human forms of TC: pre-treatment of trypomastigotes, 1–50 μM
Method in brief: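 Trypomastigotes (10^6) pre-exposed 30 min to test compound in DMSO (1–50 μM) or DMSO alone. Then added in triplicate to rat cardiomyocyte monolayers, 10 parasites/cell, for 2 h. Unbound parasites were removed and cultures kept 72 h in DMEM + 10% FBS. T. cruzi per 200 cells and % infection were counted microscopically on Giemsa stain. Mean ± SD; Student t test versus DMSO.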

TC epimastigotes [6] = settings: 1 μM; cited from earlier work
TC epimastigotes [7] = assay: TC cellular sterol analysis; assay type: cell-based, Trypanosoma cruzi; settings: 50 μM, TLC
TCCYP51 [8] = target: T1, TCCYP51; assay: ESI-MS analysis of non-covalent interactions in TCCYP51; assay type: binding; settings: ESI-mass spectrometry, 20-HCl 100 μM
TC cells = settings: published values; cited from earlier work

T1 sequence (Q7Z1V1 whole entry): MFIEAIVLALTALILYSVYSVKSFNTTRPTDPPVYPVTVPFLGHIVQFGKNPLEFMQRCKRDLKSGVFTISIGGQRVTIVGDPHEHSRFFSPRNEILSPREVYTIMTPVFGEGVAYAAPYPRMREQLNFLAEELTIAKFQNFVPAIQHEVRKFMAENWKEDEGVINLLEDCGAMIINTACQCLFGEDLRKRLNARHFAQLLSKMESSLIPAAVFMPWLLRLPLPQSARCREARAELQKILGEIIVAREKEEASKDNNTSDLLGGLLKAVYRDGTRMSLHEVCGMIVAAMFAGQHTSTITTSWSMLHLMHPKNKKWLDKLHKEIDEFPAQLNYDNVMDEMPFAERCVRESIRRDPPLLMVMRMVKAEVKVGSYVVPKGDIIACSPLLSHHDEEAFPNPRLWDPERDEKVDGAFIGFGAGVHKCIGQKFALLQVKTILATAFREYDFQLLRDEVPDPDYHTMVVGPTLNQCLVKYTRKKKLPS

Structure (SMILES): C=C(CC[C@@H](C)[C@H]1CC[C@@]2(C)C3=C(CC[C@]12C)[C@@]1(C)CC[C@H](O)C(C)(C)[C@@H]1CC3)C(C)C [24-methylenedihydrolanosterol]
- Kd (TCCYP51 [1]): ~1000 nM

Structure (SMILES): COc1ccc2c(c1)c(CC(=O)Nc1ncccn1)c(C)n2C(=O)c1ccc(Cl)cc1 [Compound 17]
- Spectral Response in TCCYP51, Soret band maximum (TCCYP51 [2]): 417 nm

Structure (SMILES): CCC(C(=O)Nc1ccncc1)c1ccccc1 (centres unmarked) [Compound 5, 2-phenyl-N-pyridin-4-ylbutanamide]
- Spectral Response in TCCYP51, Soret band maximum (TCCYP51 [2]): 422 nm

Structure (SMILES): COc1ccc2c(c1)c(CC(=O)NCc1ccncc1)c(C)n2C(=O)c1ccc(Cl)cc1 [Compound 14]
- Spectral Response in TCCYP51, Soret band maximum (TCCYP51 [2]): 422 nm

Structure (SMILES): COc1ccc2c(c1)c(CC(=O)NCC(C)c1ccccc1)c(C)n2C(=O)c1ccc(Cl)cc1 (centres unmarked) [Compound 22]
- Spectral Response in TCCYP51, Soret band maximum (TCCYP51 [2]): 419 nm
- Character of TCCYP51 inhibition (reversibility) (TCCYP51 [3]): functionally irreversible
- Effect on cardiomyocyte monolayers [4]: release cardiomyocyte monolayers at higher concentrations

Structure (SMILES): O=C(Nc1ccncc1)C1c2ccccc2Oc2ccccc21 [Compound 7]
- Spectral Response in TCCYP51, Soret band maximum (TCCYP51 [2]): 422 nm

Structure (SMILES): CC1CCC(C(=O)NC(Cc2c[nH]c3ccccc23)C(=O)Nc2ccncc2)CC1 (centres unmarked) [Compound 9]
- Spectral Response in TCCYP51, Soret band maximum (TCCYP51 [2]): 422 nm
- Effect on parasites in cardiomyocytes at 20 μM ([5]; 72 h): practically eliminated from cardiomyocytes
- Antiparasitic effect in both human forms of TC [5]: clear dose-dependent antiparasitic effect

Structure (SMILES): COc1ccc2c(c1)c(CC(=O)Nc1cccnc1)c(C)n2C(=O)c1ccc(Cl)cc1 [Compound 12]
- Spectral Response in TCCYP51, Soret band maximum (TCCYP51 [2]): 422 nm

Structure (SMILES): COc1ccc2c(c1)c(CC(=O)NCc1ccc(C(F)(F)F)nc1)c(C)n2C(=O)c1ccc(Cl)cc1 [Compound 19]
- Spectral Response in TCCYP51, Soret band maximum (TCCYP51 [2]): 420 nm

Structure (SMILES): O=C(NC(Cn1ccnc1)c1ccc(Cl)cc1Cl)c1ccc(-c2nnc(-c3ccccc3)o2)cc1 (centres unmarked) [SDZ-284629, N-(1-(2,4-dichlorophenyl)-2-(1H-imidazol-1-yl)ethyl)-4-(5-phenyl-1,3,4-oxadiazol-2-yl)benzamide]
- Effect on TC cellular sterol composition (TC epimastigotes [6]): the pathway practically stops at the stage of the C14-methylated sterol precursors

Structure (SMILES): COc1ccc2c(c1)c(CC(=O)NCc1ccc(Cl)nc1)c(C)n2C(=O)c1ccc(Cl)cc1 [Compound 18]
- Spectral Response in TCCYP51, Soret band maximum (TCCYP51 [2]): 420 nm
- Effect on parasites in cardiomyocytes at 20 μM ([5]; 72 h): practically eliminated from cardiomyocytes
- Antiparasitic effect in both human forms of TC [5]: clear dose-dependent antiparasitic effect

Structure (SMILES): COc1ccc2c(c1)c(CC(=O)NCCc1cccnc1)c(C)n2C(=O)c1ccc(Cl)cc1 [Compound 20]
- Spectral Response in TCCYP51, Soret band maximum (TCCYP51 [2]): 422 nm
- Effect on parasites in cardiomyocytes at 20 μM ([5]; 72 h): practically eliminated from cardiomyocytes
- ED50 (growth inhibition) ([5]; TC amastigotes in cardiomyocytes, 72 h): < 1000 nM
- Antiparasitic effect in both human forms of TC [5]: clear dose-dependent antiparasitic effect
- Effect on TC cellular sterol composition (TC epimastigotes [7]): very similar effect on cellular sterol composition
- Binding stoichiometry to TCCYP51 (TCCYP51 [8]): simultaneous binding of two inhibitor molecules to the enzyme

Structure (SMILES): COc1ccc2c(c1)c(CC(=O)Nc1ccccn1)c(C)n2C(=O)c1ccc(Cl)cc1 [Compound 16]
- Spectral Response in TCCYP51, Soret band maximum (TCCYP51 [2]): 416 nm

Structure (SMILES): COc1ccc2c(c1)c(CC(=O)NC(C)c1ccncc1)c(C)n2C(=O)c1ccc(Cl)cc1 (centres unmarked) [Compound 15]
- Spectral Response in TCCYP51, Soret band maximum (TCCYP51 [2]): 422 nm

Structure (SMILES): COc1ccc2c(c1)c(CC(=O)NCCc1cccc(Cl)c1)c(C)n2C(=O)c1ccc(Cl)cc1 [Compound 21]
- Spectral Response in TCCYP51, Soret band maximum (TCCYP51 [2]): 419 nm
- Character of TCCYP51 inhibition (reversibility) (TCCYP51 [3]): functionally irreversible
- Effect on cardiomyocyte monolayers [4]: release cardiomyocyte monolayers at higher concentrations

Structure (SMILES): O=C(Cn1ccnc1[N+](=O)[O-])NCc1ccccc1 [benznidazole]
- ED50 in TC cells (TC cells): 25000 to 50000 nM

Structure (SMILES): COc1ccc2c(c1)c(CC(=O)NCc1ccccn1)c(C)n2C(=O)c1ccc(Cl)cc1 [Compound 13]
- Spectral Response in TCCYP51, Soret band maximum (TCCYP51 [2]): 418 nm
- Effect on parasites in cardiomyocytes at 20 μM ([5]; 72 h): practically eliminated from cardiomyocytes
- Antiparasitic effect in both human forms of TC [5]: clear dose-dependent antiparasitic effect
